From PubChem
TRPN1 ag: zebrafish TRPN1 (NompC) channel agonism; AID 1424; activation, % at 3 µM; 220,000 compounds, 0.18% hits; HEK293 zebrafish TRPN1-YFP, Fluo-8 calcium fluorescence; 100% = response to 87 µM carbachol;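 active = activation above its plate's cutoff, the mean activation of test wells on that plate plus 3 SD, cut at about 19% in these data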
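System: zebrafish TRPN1-YFP in HEK293 cells / Dosing: 3 µM single point / Timing: dye loading 1 h at 37 °C, then 30 min room temperature / Signal: Fluo-8 calcium fluorescence, excitation 470-495 nm, emission 515-575 nm / Read-out basis: percent activation from peak over basal fluorescence ratio, control-normalized / Control set: high carbachol 87 µM, low DMSO alone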
CHO parental Ca: counter-screen for OX1R antagonists: effect in parental CHO cells; 330,000 compounds, 0.63% hits; parental CHO-K1, ATP-induced calcium, Fluo-8 fluorescence; inhibition, % at 5.6 µM;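 active = inhibition above that plate's mean sample inhibition plus 3 SD, cut at about 26% in these data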
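Material: Parental CHO cells | Reagent: ATP | Compound dosing: Single nominal dose of 5.6 µM per compound | Detection: Intracellular calcium via Fluo-8 no-wash fluorescent dye | Read-out: % inhibition of ATP-induced calcium mobilization | Benchmarks: Low control ATP plus DMSO, high control DMSO only | Replicates: Singlicate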
OX1R antag-1: antagonists of human orexin 1 receptor (OX1R); O43613; OX1R-expressing cells, FRET antagonist read-out; inhibition, % at 6.6 µM; 330,000 compounds, 1.8% hits; AID 485270; in the data active = inhibition mostly above about 38%, no sharp cut-off; inactive = mostly below about 40%
TRPML3 agonist: human mucolipin-3 channel agonism. Q8TDD5. HEK293 TRPML3-YFP, Fluo-8 calcium fluorescence; 100% = the carbachol control signal. activation, % at 3 µM. 220,000 compounds, 0.29% hits. AID 1448;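 active = activation above its plate's cutoff, the mean activation of the plate's test wells plus 3 SD, cut at about 12% in these data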
Target sequence (Q8TDD5 whole entry, looked up): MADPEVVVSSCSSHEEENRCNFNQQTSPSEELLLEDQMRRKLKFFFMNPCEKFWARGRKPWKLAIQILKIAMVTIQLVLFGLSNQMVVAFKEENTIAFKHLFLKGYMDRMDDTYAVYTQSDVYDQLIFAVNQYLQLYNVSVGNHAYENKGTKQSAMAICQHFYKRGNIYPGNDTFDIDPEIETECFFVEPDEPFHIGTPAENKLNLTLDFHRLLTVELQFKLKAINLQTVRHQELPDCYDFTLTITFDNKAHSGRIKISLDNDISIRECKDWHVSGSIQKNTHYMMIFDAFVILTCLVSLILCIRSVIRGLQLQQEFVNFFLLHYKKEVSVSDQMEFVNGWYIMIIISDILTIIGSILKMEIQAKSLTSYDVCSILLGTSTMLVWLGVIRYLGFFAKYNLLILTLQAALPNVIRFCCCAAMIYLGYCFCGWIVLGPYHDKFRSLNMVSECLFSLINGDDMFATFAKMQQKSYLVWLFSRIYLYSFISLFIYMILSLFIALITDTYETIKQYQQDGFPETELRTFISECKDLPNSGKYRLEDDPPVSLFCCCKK
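Test system – HEK293 line with stable expression of human TRPML3-YFP channel · Control set – carbachol 87 µM final as high control (100%), DMSO as low control (0%) · Signal – Fluo-8 calcium dye fluorescence, ex 470-495, em 515-575 nm · Incubation – 1-h 37 °C dye load, 5-s basal, 120-s post-compound reads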
OX1R antag-2: antagonists of human orexin 1 receptor | O43613 | CHO/OX1R cells, Fluo-8 calcium fluorescence, orexin A | inhibition, % at 5 µM | 330,000 compounds, 0.43% hits | AID 434989;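 active = inhibition above its plate's threshold, mean inhibition of all tested compounds on the plate plus 3 SD, cut at about 37% in these data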
A number is an active result; 0 = inactive; - = no result given. Rows were chosen to be rich in hits. Some 2.5% of all compounds tested hit in one or more screens of this group.

SMILES	TRPN1 ag	CHO parental Ca	OX1R antag-1	TRPML3 agonist	OX1R antag-2
Cc1cccc(-c2nc(CSCC(=O)N3CCN(c4ccccn4)CC3)c(C)o2)c1	0	0	44.7	0	0
CC(=O)N1CCN(C2=NC(=O)/C(=C\c3cccs3)S2)CC1	0	0	41.1	0	0
O=C(COc1ccc2ccccc2c1)Nc1cccnc1Cl	-	0	0	-	0
COc1ccccc1NS(=O)(=O)c1ccc(-c2cnc(C3CC3)o2)cc1	-	0	0	-	0
CCOc1ccc(CNC(=S)Nc2ccccc2)cc1Cl	-	0	0	-	0
Cc1ccc(-n2nnnc2C(Cl)(Cl)c2nnnn2-c2ccc(C)cc2)cc1	0	48	0	0	55
N=c1c(C(=O)NC2CCCCC2)cc2c(=O)n3ccccc3nc2n1CCc1ccccc1	-	0	0	-	0
O=C(Nc1ccccc1)c1cc2ccc3ccccc3c2s1	0	0	50.6	0	0
Cc1cc(C)n2nc(/C(C#N)=C/c3ccccn3)c(C#N)c2n1	0	43	0	0	0
CCCCNS(=O)(=O)c1ccc2nc(-c3cccnc3)cc(C(=O)NC3CCCC3)c2c1	0	0	0	0	0
N#Cc1cc(Oc2cccc3cccnc23)c(-n2nnc3ccccc32)cc1C#N	0	0	0	0	46
Cc1nn(Cc2c(Cl)cccc2Cl)c(C)c1NC(=O)c1cc(C(C)C)on1	0	91	0	0	89
Nc1nc2c(s1)CCc1c-2cnn1-c1ccccc1	0	0	61	0	0
Cc1nn(C)c(Nc2ccc(Br)cc2)c1Br	0	71	0	0	40
O=C(O)c1cc(NC(=O)c2ccc3c(c2)C(=O)N(Cc2ccccc2)C3=O)cc(C(=O)O)c1	-	0	0	-	0
CCc1nn(C(C)C(=O)N2CCN(c3ccc(OC)cc3)CC2)c(=O)c2cc3occc3n12 (centres undefined)	-	0	0	-	0
Cc1ccc(C)c(OCC(=O)Nc2ccccc2C(=O)N2CCOCC2)c1	-	0	0	-	0
CC(C)=CCN1CCN(Cc2cc(C(C)C)n[nH]2)CC1CCO (centres undefined)	0	0	0	0	0
COc1ccc(C)cc1S(=O)(=O)N1CCN(C)CC1c1ccccc1 (centres undefined)	-	0	0	-	0
CCN(c1cccc(C(F)(F)F)c1)S(=O)(=O)c1ccc2c(c1)CCN2C(=O)C1CC1	0	65	0	0	0
COc1cccc(/C=N/NC(=O)c2cc3c(OC)ccc(OC)c3[nH]2)c1O	-	0	47.8	-	0
O=C(COC(=O)c1cc([N+](=O)[O-])ccc1N1CCOCC1)NC1CCCCC1	-	0	53	-	0
O=C(CCc1nnc2ccc(NCc3ccco3)nn12)Nc1ccc(F)cc1F	-	0	0	-	0
COc1ccc(CCN(Cc2ccccn2)C(=S)Nc2ccccc2F)cc1OC	0	0	0	0	0
COc1cccc(Nc2cc(C)c3ccccc3n2)c1	-	0	49	-	0
SMILES	TRPN1 ag	CHO parental Ca	OX1R antag-1	TRPML3 agonist	OX1R antag-2
O=C(NC1=C(Nc2ccc(Cl)cc2)C(=O)c2ccccc2C1=O)c1ccccc1	0	0	0	0	0
CN(C)c1ccc(/C=C/c2cc[n+]([O-])cc2)cc1	0	0	0	12	0
CC(=O)Nc1ccc(S(=O)(=O)N2CCN=C2SCc2ccc([N+](=O)[O-])cc2)cc1	-	33.1	0	-	0
CCC(=O)N1CCc2cc(S(=O)(=O)N(CC)c3cccc(C)c3)ccc21	0	0	0	0	0
COC(=O)C(NC(=O)C(NC(=O)C1CCC(C)CC1)C(C)C)C(C)C (centres undefined)	-	0	0	-	0
CN1C(=O)c2ccc(NC(=O)c3c(C(=O)O)cccc3[N+](=O)[O-])cc2C1=O	-	0	0	-	0
COCCNc1nc(-c2ccccc2)nc2ccccc12	0	0	46	0	0
CN1CCN(CC(=O)Nc2ccccc2[N+](=O)[O-])CC1	0	0	0	0	0
Cc1c(C(=O)NC(=S)NCC(C)C)oc2ccccc12	0	0	0	0	0
C=CCNC(=O)COC(=O)c1ccc(Sc2nncn2C)c([N+](=O)[O-])c1	0	0	72.7	0	0
O=C(COc1ccc(F)cc1Cl)Nc1cccc(S(=O)(=O)N2CCCC2)c1	-	0	0	-	47
